Legend:
[1] = Retention time of compound by HPLC analysis; type: physicochemical
A-375 [2] = experiment: Antiproliferative activity against human A375 cells at 0.01 ug/ml for 24 hrs by MTT assay; type: functional; settings: A-375, 24 h
Procedure, shortened: (§1)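 HEP-3B or A-375 cells were grown in DMEM with 10% FBS, 5% HBSS, penicillin, streptomycin and amphotericin B at 37 C and 5% CO2. Cells were seeded at 2 × 10^4 per well and preincubated for 24 h. They were then exposed to ten 1:3 serial dilutions from a top concentration of 100, made from 2% DMSO stocks. MTT was added for 3 h, formazan was dissolved in DMSO, and A550 was read. Wells were run in triplicate across three independent experiments. IC50 came from dose-response curves.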

A-375 [3] = experiment: Antiproliferative activity against human A375 cells at 0.02 ug/ml for 24 hrs by MTT assay; type: functional; settings: A-375, 24 h; procedure, shortened: as §1
A-375 [4] = experiment: Antiproliferative activity against human A375 cells at 0.05 ug/ml for 24 hrs by MTT assay; type: functional; settings: A-375, 24 h; procedure, shortened: as §1
A-375 [5] = experiment: Antiproliferative activity against human A375 cells at 0.14 ug/ml for 24 hrs by MTT assay; type: functional; settings: A-375, 24 h; procedure, shortened: as §1
A-375 [6] = experiment: Antiproliferative activity against human A375 cells at 0.41 ug/ml for 24 hrs by MTT assay; type: functional; settings: A-375, 24 h; procedure, shortened: as §1
A-375 [7] = experiment: Antiproliferative activity against human A375 cells at 1.23 ug/ml for 24 hrs by MTT assay; type: functional; settings: A-375, 24 h; procedure, shortened: as §1
A-375 [8] = experiment: Antiproliferative activity against human A375 cells at 3.7 ug/ml for 24 hrs by MTT assay; type: functional; settings: A-375, 24 h; procedure, shortened: as §1
A-375 [9] = experiment: Antiproliferative activity against human A375 cells at 11.11 ug/ml for 24 hrs by MTT assay; type: functional; settings: A-375, 24 h; procedure, shortened: as §1
A-375 [10] = experiment: Antiproliferative activity against human A375 cells at 33.33 ug/ml for 24 hrs by MTT assay; type: functional; settings: A-375, 24 h; procedure, shortened: as §1
A-375 [11] = experiment: Antiproliferative activity against human A375 cells at 100 ug/ml for 24 hrs by MTT assay; type: functional; settings: A-375, 24 h; procedure, shortened: as §1
[12] = Antiproliferative activity against human Hep3B cells at 0.01 ug/ml for 24 hrs by MTT assay; type: functional, Hep 3B2; procedure, shortened: as §1
[13] = Antiproliferative activity against human Hep3B cells at 0.02 ug/ml for 24 hrs by MTT assay; type: functional, Hep 3B2; procedure, shortened: as §1
[14] = Antiproliferative activity against human Hep3B cells at 0.05 ug/ml for 24 hrs by MTT assay; type: functional, Hep 3B2; procedure, shortened: as §1
[15] = Antiproliferative activity against human Hep3B cells at 0.14 ug/ml for 24 hrs by MTT assay; type: functional, Hep 3B2; procedure, shortened: as §1
[16] = Antiproliferative activity against human Hep3B cells at 0.41 ug/ml for 24 hrs by MTT assay; type: functional, Hep 3B2; procedure, shortened: as §1
[17] = Antiproliferative activity against human Hep3B cells at 1.23 ug/ml for 24 hrs by MTT assay; type: functional, Hep 3B2; procedure, shortened: as §1
[18] = Antiproliferative activity against human Hep3B cells at 3.7 ug/ml for 24 hrs by MTT assay; type: functional, Hep 3B2; procedure, shortened: as §1
[19] = Antiproliferative activity against human Hep3B cells at 11.11 ug/ml for 24 hrs by MTT assay; type: functional, Hep 3B2; procedure, shortened: as §1
[20] = Antiproliferative activity against human Hep3B cells at 33.33 ug/ml for 24 hrs by MTT assay; type: functional, Hep 3B2; procedure, shortened: as §1
[21] = Antiproliferative activity against human Hep3B cells at 100 ug/ml for 24 hrs by MTT assay; type: functional, Hep 3B2; procedure, shortened: as §1
A-375 (human melanoma) = experiment: Antiproliferative activity against human A375 cells for 24 hrs by MTT assay; settings: A-375, 24 h
HEP-3B (human hepatoma) = experiment: Antiproliferative activity against human Hep3B cells for 24 hrs by MTT assay
[22] = biological target: Dihydroorotate dehydrogenase (quinone), mitochondrial (Homo sapiens, UniProt Q02127); experiment: Inhibition of recombinant human DHODH activity after 20 mins by DCIP dye based colorimetric analysis in presence of 1 mM L-dihydroorotate and 0.1 mM CqD
Dihydroorotate dehydrogenase (quinone), mitochondrial, sequence (Q02127 whole entry): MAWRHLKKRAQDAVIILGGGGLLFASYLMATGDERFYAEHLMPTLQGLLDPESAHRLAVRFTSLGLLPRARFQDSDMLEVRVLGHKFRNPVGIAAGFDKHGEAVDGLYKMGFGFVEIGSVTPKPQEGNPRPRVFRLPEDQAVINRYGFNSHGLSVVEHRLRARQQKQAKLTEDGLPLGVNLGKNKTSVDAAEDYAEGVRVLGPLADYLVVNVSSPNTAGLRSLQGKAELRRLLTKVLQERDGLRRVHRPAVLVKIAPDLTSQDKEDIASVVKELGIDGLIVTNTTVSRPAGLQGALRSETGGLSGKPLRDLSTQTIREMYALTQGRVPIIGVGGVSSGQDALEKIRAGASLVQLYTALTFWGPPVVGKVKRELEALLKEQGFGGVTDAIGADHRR

| SMILES | Retention_time [1] [min] | inhibition at 0.01 µg/mL (A-375 [2]) [%] | inhibition at 0.02 µg/mL (A-375 [3]) [%] | inhibition at 0.05 µg/mL (A-375 [4]) [%] | inhibition at 0.14 µg/mL (A-375 [5]) [%] | inhibition at 0.41 µg/mL (A-375 [6]) [%] | inhibition at 1.23 µg/mL (A-375 [7]) [%] | inhibition at 3.7 µg/mL (A-375 [8]) [%] | inhibition at 11.11 µg/mL (A-375 [9]) [%] | inhibition at 33.33 µg/mL (A-375 [10]) [%] | inhibition at 100 µg/mL (A-375 [11]) [%] | inhibition at 0.01 µg/mL [12] [%] | inhibition at 0.02 µg/mL [13] [%] | inhibition at 0.05 µg/mL [14] [%] | inhibition at 0.14 µg/mL [15] [%] | inhibition at 0.41 µg/mL [16] [%] | inhibition at 1.23 µg/mL [17] [%] | inhibition at 3.7 µg/mL [18] [%] | inhibition at 11.11 µg/mL [19] [%] | inhibition at 33.33 µg/mL [20] [%] | further results |
| --- | --- | --- | --- | --- | --- | --- | --- | --- | --- | --- | --- | --- | --- | --- | --- | --- | --- | --- | --- | --- | --- |
| COc1ccc2nc(C(=O)Nc3ccc(-c4ccccc4)cc3)c(C)c(O)c2c1 | 6.4 | 0.13 | 0.56 | 1.98 | 3.05 | 7.62 | 18.7 | 27.2 | 36.2 | 46.2 | 66.9 | 0.35 | 0.96 | 1.23 | 3.52 | 7.58 | 14.2 | 23.5 | 36.2 | 48.4 | inhibition at 100 µg/mL [21]: 79.3%; IC50 (A-375 (human melanoma)): 18.1 µM; IC50 (HEP-3B (human hepatoma)): 50.6 µM; IC50 [22]: 2.28 µM |
| Cc1ccc2nc(C(=O)Nc3c(F)cc(-c4cccc(F)c4)cc3F)c(C)c(O)c2c1 | 8.8 | 0.1 | 0.38 | 0.96 | 1.06 | 1.35 | 3.04 | 16.2 | 17.9 | 26.5 | 56.4 | 0.22 | 0.98 | 1.52 | 2.34 | 5.25 | 11.2 | 19.2 | 25.5 | 37.3 | inhibition at 100 µg/mL [21]: 68.3%; IC50 (A-375 (human melanoma)): > 100 µM; IC50 (HEP-3B (human hepatoma)): 90.5 µM |
| CCc1ccc2nc(C(=O)Nc3c(F)cc(-c4cccc(F)c4)cc3F)c(C)c(O)c2c1 | 6.3 | -0.35 | -0.12 | 0.68 | 1.57 | 3.56 | 12.2 | 17.9 | 26.4 | 28.4 | 47.2 | 0.74 | 2.05 | 5.62 | 11.2 | 16.2 | 23.5 | 31.2 | 46.3 | 56.3 | inhibition at 100 µg/mL [21]: 63.2%; IC50 (A-375 (human melanoma)): 15.8 µM; IC50 (HEP-3B (human hepatoma)): 8.13 µM; IC50 [22]: 3.21 µM |
| CCOc1ccc2nc(C(=O)Nc3c(F)cc(-c4cccc(F)c4)cc3F)c(C)c(O)c2c1 | 7.2 | 0.23 | 0.68 | 1.02 | 1.54 | 2.05 | 2.96 | 4.56 | 15.3 | 16.3 | 37.9 | -0.5 | -0.32 | -0.04 | 0.01 | 0.26 | 1.03 | 1.56 | 2.03 | 11.2 | inhibition at 100 µg/mL [21]: 33.2%; IC50 (A-375 (human melanoma)): > 100 µM; IC50 (HEP-3B (human hepatoma)): > 100 µM |
| Cc1ccc2nc(C(=O)Nc3c(F)cc(-c4cccc(F)c4)cc3F)c(C)c(C(=O)O)c2c1 | 7 | -1.05 | 0.02 | 0.35 | 0.98 | 1.53 | 3.65 | 9.25 | 19.2 | 26.3 | 37.3 | 0.36 | 1.05 | 2.11 | 6.34 | 15.2 | 21.3 | 31.3 | 35.6 | 41.2 | inhibition at 100 µg/mL [21]: 75.2%; IC50 (A-375 (human melanoma)): 31.6 µM; IC50 (HEP-3B (human hepatoma)): 26 µM |
| CCOc1ccc2nc(C(=O)Nc3c(F)cc(-c4cccc(F)c4)cc3F)c(C)c(C(=O)O)c2c1 | 6.8 | 0.3 | 1.02 | 1.96 | 3.05 | 11.2 | 26.6 | 35.2 | 48.3 | 51.2 | 72.3 | -0.12 | 0.05 | 0.98 | 2.06 | 5.34 | 17.9 | 26.5 | 33.2 | 38.6 | inhibition at 100 µg/mL [21]: 65.3%; IC50 (A-375 (human melanoma)): 5.8 µM; IC50 (HEP-3B (human hepatoma)): 14.9 µM; IC50 [22]: 2.83 µM |
| COc1ccc2nc(C(=O)Nc3c(F)cc(-c4cccc(F)c4)cc3F)c(C)c(C(=O)O)c2c1 | 6.9 | 0.05 | 0.13 | 1.05 | 2.06 | 3.87 | 10.2 | 24.6 | 35.2 | 44.5 | 58.7 | -0.68 | -0.57 | -0.66 | 0.02 | 0.68 | 1.05 | 1.62 | 2.34 | 7.24 | inhibition at 100 µg/mL [21]: 28.3%; IC50 (A-375 (human melanoma)): 14.3 µM; IC50 (HEP-3B (human hepatoma)): > 100 µM |

Reference: ChEMBL document CHEMBL3286357, “Design, synthesis and pharmacological evaluation of novel substituted quinoline-2-carboxamide derivatives as human dihydroorotate dehydrogenase (hDHODH) inhibitors and anticancer agents” (Eur J Med Chem, 2014)
